We go through five compounds from ChEMBL document CHEMBL4304834, “3-Amino-chromanes and Tetrahydroquinolines as Selective 5-HT2B, 5-HT7, or σ1 Receptor Ligands” (ACS Med Chem Lett, 2019).

In assay [1] the target is 5-hydroxytryptamine receptor 2A (Homo sapiens, UniProt P28223). Put plainly: Displacement of [3H]-Ketanserin from human recombinant 5-HT2A receptor transiently expressed in HEKT cells after 90 mins by microbeta scintillation counting method. The assay is classed as cell-based. In short, it runs like this:
(§1)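 Radioligand binding run by the NIMH Psychoactive Drug Screening Program. […] Otherwise Ki comes from sigmoidal curve fits of triplicate measurements in a single experiment, or is averaged over repeated experiments each run in triplicate.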

Assay [2] has as its target T1, 5-hydroxytryptamine receptor 2C (Homo sapiens, UniProt P28335).
T1 sequence (P28335 whole entry): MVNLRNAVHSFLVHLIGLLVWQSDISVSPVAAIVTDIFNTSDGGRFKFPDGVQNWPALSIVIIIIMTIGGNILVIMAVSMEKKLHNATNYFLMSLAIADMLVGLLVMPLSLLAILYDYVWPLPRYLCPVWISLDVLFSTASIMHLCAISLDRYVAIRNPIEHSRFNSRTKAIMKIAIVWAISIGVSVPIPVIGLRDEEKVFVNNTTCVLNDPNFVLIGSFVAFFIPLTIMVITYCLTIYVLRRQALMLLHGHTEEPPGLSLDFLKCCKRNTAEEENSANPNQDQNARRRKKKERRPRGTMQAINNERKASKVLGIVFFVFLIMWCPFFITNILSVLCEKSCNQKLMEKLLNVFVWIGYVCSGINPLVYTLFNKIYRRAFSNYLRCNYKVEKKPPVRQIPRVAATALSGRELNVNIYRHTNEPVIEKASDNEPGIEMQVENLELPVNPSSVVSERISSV
Put plainly: Displacement of [3H]-Mesulergine from human recombinant 5-HT2C receptor expressed in HEKT cells after 90 mins by microbeta scintillation counting method. Format: cell-based. In short, it runs like this: as §1

Assay [3] addresses 5-hydroxytryptamine receptor 5A (Homo sapiens, UniProt P47898). Put plainly: Displacement of [3H]-LSD from human recombinant 5-HT5A receptor expressed in Flp-In CHO cells after 90 mins by microbeta scintillation counting method. Format: cell-based. The procedure, abridged:
as §1

The target in assay [4] is Beta-2 adrenergic receptor (Homo sapiens, UniProt P07550). Put plainly: Displacement of [3H]-CGP12177 from human recombinant adrenergic Beta2 receptor expressed in Flp-In HEK cells after 90 mins by microbeta scintillation counting method. Format: cell-based. The procedure, abridged: as §1
Beta-2 adrenergic receptor, sequence (P07550 whole entry): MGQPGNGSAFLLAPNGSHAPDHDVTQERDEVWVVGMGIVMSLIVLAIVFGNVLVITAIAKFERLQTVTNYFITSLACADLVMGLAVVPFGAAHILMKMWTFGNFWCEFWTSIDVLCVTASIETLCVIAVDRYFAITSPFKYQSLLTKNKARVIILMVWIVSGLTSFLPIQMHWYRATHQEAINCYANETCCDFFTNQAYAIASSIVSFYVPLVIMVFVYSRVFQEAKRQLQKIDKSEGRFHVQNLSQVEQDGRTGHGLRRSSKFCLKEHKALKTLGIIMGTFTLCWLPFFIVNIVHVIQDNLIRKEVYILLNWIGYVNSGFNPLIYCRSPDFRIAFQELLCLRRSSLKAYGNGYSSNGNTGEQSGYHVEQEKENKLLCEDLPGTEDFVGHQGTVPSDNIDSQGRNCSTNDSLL
Background: Displacement assays read how much labelled ligand stays bound in the presence of the test substance.

Assay [5] deals with T2, Muscarinic acetylcholine receptor M5 (Homo sapiens, UniProt P08912).
T2 sequence (P08912 whole entry): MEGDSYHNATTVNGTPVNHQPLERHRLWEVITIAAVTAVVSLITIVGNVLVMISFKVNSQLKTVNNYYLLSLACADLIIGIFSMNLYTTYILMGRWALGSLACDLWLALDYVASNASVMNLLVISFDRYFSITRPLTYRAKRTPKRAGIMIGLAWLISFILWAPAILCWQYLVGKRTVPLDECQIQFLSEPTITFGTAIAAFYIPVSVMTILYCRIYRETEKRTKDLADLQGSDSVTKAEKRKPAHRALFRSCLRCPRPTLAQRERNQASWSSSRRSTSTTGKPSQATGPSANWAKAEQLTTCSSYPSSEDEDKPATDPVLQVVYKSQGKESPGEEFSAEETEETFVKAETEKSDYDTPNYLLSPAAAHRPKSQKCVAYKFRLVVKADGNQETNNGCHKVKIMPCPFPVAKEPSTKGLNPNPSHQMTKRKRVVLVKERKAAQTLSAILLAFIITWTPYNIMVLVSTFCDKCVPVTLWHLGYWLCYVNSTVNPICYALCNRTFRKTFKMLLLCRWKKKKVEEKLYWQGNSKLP
Put plainly: Displacement of [3H]-QNB/[3H]-NMS from human recombinant Muscarinic acetylcholine M5 receptor expressed in stable CHO cells after 90 mins by microbeta scintillation counting method. The assay is classed as cell-based. In short, it runs like this: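 Radioligand binding was run by the NIMH Psychoactive Drug Screening Program. Compounds were first screened at 10 μM. Those giving ≥50% binding were taken to full competition curves. Ki is reported as pKi from a sigmoidal curve fit of triplicate measurements in a single experiment; the error is the curve-fit error.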

The target of assay [6] is Sodium-dependent noradrenaline transporter (Homo sapiens, UniProt P23975). Put plainly: Displacement of [3H]-Nisoxetine from human recombinant NET receptor expressed in stable HEK cells after 90 mins by microbeta scintillation counting method. The assay is classed as cell-based. The procedure, abridged:
as §1

Assay [7] deals with T3, Delta-type opioid receptor (Homo sapiens, UniProt P41143). Put plainly: Displacement of [3H]-DADLE from human recombinant DOR receptor expressed in stable HEK cells after 90 mins by microbeta scintillation counting method. Format: cell-based. The procedure, abridged:
as §1

The nature of assay [8]: Displacement of [3H]-PK11195 from PBR receptor in rat brain after 90 mins by microbeta scintillation counting method. Format: tissue-based. In short, it runs like this: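 Radioligand binding run by the NIMH Psychoactive Drug Screening Program. Otherwise Ki comes from sigmoidal curve fits of triplicate measurements in a single experiment, or is averaged over repeated experiments each run in triplicate.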

Assay [9] has as its target Sigma non-opioid intracellular receptor 1 (Homo sapiens, UniProt Q99720). Put plainly: Displacement of [3H]-Pentazocine from human recombinant sigma1 receptor expressed in HEKT cells after 90 mins by microbeta scintillation counting method. Format: cell-based.
Assay [10] addresses 5-hydroxytryptamine receptor 1E (Homo sapiens, UniProt P28566). Put plainly: Displacement of [3H]-HT from human recombinant 5-HT1E receptor expressed in stable HEK cells at 10 uM after 90 mins by microbeta scintillation counting method relative to control. Format: cell-based. In short, it runs like this: as §1
Assay [11] deals with D(2) dopamine receptor (Homo sapiens, UniProt P14416). Nature of the assay: Displacement of [3H]-N-methylspiperone from human recombinant dopamine D2 receptor expressed in stable fibroblast cells at 10 uM after 90 mins by microbeta scintillation counting method relative to control. The assay is classed as cell-based. The procedure, abridged:
as §1

For assay [12], the target named is D(3) dopamine receptor (Homo sapiens, UniProt P35462). Nature of the assay: Displacement of [3H]-N-methylspiperone from human recombinant dopamine D3 receptor expressed in HEKT cells at 10 uM after 90 mins by microbeta scintillation counting method relative to control. Format: cell-based. In short, it runs like this:
as §1

Assay [13] addresses Histamine H4 receptor (Homo sapiens, UniProt Q9H3N8). Put plainly: Displacement of [3H]-Histamine from human recombinant histamine H4 receptor expressed in HEKT cells at 10 uM after 90 mins by microbeta scintillation counting method relative to control. Format: cell-based. In short, it runs like this:
as §1

Assay [14] deals with T3, Delta-type opioid receptor. Nature of the assay: Displacement of [3H]-DADLE from human recombinant DOR receptor expressed in stable HEK cells at 10 uM after 90 mins by microbeta scintillation counting method relative to control. Format: cell-based. The procedure, abridged:
as §1

D(3) dopamine receptor, sequence (P35462 whole entry): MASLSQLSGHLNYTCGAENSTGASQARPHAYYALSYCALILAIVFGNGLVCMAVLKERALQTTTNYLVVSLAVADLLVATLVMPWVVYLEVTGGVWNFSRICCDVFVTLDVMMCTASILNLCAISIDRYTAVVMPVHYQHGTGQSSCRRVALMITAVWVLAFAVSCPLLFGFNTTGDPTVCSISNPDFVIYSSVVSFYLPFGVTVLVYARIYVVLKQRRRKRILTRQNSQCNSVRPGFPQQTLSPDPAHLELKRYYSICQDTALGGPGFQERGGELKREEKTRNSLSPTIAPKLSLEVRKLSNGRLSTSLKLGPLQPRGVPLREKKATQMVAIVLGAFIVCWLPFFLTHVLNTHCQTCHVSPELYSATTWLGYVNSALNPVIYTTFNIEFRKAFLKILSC
T3 sequence (P41143 whole entry): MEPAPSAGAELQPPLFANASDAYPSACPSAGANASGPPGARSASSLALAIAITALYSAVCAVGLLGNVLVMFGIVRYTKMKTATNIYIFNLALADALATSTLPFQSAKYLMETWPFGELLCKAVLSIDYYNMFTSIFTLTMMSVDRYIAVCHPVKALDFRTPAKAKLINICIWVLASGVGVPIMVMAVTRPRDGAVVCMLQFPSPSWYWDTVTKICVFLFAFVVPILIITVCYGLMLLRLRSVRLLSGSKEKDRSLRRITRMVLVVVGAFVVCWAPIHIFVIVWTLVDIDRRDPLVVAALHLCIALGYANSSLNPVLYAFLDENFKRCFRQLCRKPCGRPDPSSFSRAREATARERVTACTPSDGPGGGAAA
5-hydroxytryptamine receptor 2A, sequence (P28223 whole entry): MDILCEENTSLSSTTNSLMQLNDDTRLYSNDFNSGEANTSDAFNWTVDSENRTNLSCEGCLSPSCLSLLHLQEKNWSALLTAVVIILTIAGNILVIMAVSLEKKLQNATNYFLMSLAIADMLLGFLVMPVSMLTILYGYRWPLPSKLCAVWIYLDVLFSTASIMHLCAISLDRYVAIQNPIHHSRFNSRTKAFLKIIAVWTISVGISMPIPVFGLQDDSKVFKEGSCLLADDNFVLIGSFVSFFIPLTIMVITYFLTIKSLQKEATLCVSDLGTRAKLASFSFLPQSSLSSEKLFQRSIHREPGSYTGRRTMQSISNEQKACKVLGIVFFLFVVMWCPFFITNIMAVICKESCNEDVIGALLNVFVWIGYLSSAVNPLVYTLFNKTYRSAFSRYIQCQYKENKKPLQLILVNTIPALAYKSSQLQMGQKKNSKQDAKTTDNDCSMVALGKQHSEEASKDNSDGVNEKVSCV
Sigma non-opioid intracellular receptor 1, sequence (Q99720 whole entry): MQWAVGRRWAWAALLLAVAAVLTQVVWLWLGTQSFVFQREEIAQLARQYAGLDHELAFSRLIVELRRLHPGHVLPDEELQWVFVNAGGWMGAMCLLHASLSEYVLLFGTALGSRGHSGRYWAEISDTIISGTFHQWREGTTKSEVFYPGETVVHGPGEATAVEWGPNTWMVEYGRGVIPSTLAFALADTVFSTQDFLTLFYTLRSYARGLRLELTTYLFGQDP
Sodium-dependent noradrenaline transporter, sequence (P23975 whole entry): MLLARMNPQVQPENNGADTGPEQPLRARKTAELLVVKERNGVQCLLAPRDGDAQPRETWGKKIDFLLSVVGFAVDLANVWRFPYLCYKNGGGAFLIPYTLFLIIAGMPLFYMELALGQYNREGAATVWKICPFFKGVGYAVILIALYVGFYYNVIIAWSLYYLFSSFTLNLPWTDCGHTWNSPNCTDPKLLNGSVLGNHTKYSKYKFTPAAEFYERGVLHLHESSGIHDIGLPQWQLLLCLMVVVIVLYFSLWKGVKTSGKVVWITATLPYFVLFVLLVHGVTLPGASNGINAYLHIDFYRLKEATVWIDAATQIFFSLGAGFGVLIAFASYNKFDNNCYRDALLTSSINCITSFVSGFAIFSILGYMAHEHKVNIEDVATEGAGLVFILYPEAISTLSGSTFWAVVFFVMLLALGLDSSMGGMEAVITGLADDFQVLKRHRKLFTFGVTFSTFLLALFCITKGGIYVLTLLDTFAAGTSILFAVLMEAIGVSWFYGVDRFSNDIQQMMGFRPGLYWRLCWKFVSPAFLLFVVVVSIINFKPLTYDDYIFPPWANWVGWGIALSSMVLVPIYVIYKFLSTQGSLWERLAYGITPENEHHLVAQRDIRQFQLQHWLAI
5-hydroxytryptamine receptor 1E, sequence (P28566 whole entry): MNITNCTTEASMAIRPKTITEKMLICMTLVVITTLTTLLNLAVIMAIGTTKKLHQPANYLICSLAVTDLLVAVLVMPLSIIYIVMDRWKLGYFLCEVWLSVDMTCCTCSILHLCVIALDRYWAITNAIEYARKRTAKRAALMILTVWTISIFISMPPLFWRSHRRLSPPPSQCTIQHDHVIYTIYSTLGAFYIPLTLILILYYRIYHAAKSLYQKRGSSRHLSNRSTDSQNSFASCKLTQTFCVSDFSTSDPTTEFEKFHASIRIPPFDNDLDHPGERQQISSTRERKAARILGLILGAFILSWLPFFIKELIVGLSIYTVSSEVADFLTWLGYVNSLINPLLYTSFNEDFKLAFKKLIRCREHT
5-hydroxytryptamine receptor 5A, sequence (P47898 whole entry): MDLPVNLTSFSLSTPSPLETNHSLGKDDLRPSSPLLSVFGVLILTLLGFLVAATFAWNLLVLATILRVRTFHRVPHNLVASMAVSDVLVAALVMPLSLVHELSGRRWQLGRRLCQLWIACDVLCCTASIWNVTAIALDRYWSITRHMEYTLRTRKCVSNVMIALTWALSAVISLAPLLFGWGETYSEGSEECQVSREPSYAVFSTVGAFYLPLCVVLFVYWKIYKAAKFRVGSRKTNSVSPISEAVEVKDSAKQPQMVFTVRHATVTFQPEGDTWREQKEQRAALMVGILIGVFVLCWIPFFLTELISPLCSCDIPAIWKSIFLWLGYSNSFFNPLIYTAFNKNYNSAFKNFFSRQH
Histamine H4 receptor, sequence (Q9H3N8 whole entry): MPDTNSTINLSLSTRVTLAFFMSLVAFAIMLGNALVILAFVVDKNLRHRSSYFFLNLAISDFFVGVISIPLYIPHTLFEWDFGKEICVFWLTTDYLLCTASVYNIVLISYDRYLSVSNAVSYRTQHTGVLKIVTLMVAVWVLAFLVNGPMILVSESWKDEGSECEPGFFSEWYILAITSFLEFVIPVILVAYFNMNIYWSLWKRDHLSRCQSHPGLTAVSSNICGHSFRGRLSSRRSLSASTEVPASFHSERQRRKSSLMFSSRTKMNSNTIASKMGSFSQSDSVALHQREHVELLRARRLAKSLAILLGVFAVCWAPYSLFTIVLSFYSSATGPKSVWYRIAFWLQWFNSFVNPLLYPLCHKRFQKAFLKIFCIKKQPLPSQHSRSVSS
D(2) dopamine receptor, sequence (P14416 whole entry): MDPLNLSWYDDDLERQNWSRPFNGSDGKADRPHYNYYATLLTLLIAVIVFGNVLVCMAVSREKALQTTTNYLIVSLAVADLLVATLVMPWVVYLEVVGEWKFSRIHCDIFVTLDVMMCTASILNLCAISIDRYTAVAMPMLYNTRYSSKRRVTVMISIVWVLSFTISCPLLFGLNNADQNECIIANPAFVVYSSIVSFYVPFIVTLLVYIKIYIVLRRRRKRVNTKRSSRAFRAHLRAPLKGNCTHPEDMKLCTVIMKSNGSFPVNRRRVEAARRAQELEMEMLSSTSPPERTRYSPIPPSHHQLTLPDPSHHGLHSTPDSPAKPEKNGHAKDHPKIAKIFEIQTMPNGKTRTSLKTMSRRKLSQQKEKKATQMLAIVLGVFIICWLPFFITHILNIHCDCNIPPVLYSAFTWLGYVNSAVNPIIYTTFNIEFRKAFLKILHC

What is called pKi is −log10 of the Ki, conventionally taken in molar units. Low values mean a high Ki, high ones a low Ki. One may read the inhibition as how much of the control response was suppressed. `CC[C@H]1c2cc(OC)ccc2CC[C@@]1(C)N` (racemic): the Ki in assay [1] was above 10000 nM; in assay [2], 2510 nM; in assay [3], 2000 nM; in [4], 5010 nM; in [5], above 10000 nM; in [6], 2510 nM. For the same compound, the Ki in assay [7] was above 10000 nM; in [9] (read-out: pKi (converted)), 126 nM. Moreover, the pKi in [8] was below 5. Moreover, the inhibition in [10], in assay [11], in [12], in [13] and in assay [14] was below 50% each time.
In the case of `C[C@@]12CN(c3ccccc3)c3ccccc3[C@@H]1CCN2` (racemic), the Ki was above 10000 nM in assay [2]; above 10000 nM in assay [4]; above 10000 nM in assay [5]; 1580 nM in assay [6]; above 10000 nM in assay [7].
Take `CC[C@H]1c2cc(C)ccc2OC[C@@]1(C)N` (racemic): the Ki was above 10000 nM in [1]; 2510 nM in assay [2]; above 10000 nM in assay [3]; above 10000 nM in assay [4]; above 10000 nM in assay [5]; 316 nM in [6]. In addition, the Ki in assay [7] was above 10000 nM; in assay [9] (read-out: pKi (converted)), 1000 nM. For the same compound, the negative logarithm of the Ki (pKi) in assay [8] is recorded as below 5. In addition, the inhibition in assay [10], in assay [11], in [12], in assay [13] and in assay [14] was below 50% throughout.
Consider `CC[C@H]1c2ccccc2N(c2ccccc2)C[C@@]1(C)N` (racemic), for which the Ki in assay [1] was above 10000 nM; in [2], 3980 nM; in assay [3], above 10000 nM; in assay [4], above 10000 nM; in [5], above 10000 nM; in assay [6], 398 nM. For the same compound, the Ki was above 10000 nM in [7] and 316 nM in assay [9] (read-out: pKi (converted)).
As to `COc1cc(OC)c2c(c1)OC[C@@]1(C)NCC[C@@H]21` (racemic), the Ki is 1580 nM in [2]; 575 nM in assay [4]; above 10000 nM in [5]; above 10000 nM in assay [6]; above 10000 nM in assay [7]; 44 nM in assay [9] (read-out: Ki). This compound also registered a pKi in assay [8] below 5. In addition, the inhibition in assay [10], in [11], in assay [12], in assay [13] and in [14] was below 50% in each case.
